# Screens: PubChem BioAssay, Sanford-Burnham Center for Chemical Genomics
# An excerpt weighted towards active compounds, which were near 2.3% of everything screened.
# MT1-MMP act inh: blockers of MT1-MMP proenzyme processing, primary screen, HT1080 RFP-PRO-GFP cells, GFP/RFP fluorescence; AID 651647, 2012; GFP/RFP ratio change, % at 20 µM; hit rate 0.061% among 360,000; GFP/RFP ratio fluorescence, overnight; percent of plate control window, DMSO zero; Matrix metalloproteinase-14 (Homo sapiens), P50281;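 active = GFP/RFP ratio change of at least 30% with cell ATP level not reduced by more than half and red fluorescence within 50% of control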
#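 Material: RFP-PRO-GFP reporter HT1080 cells. Dosing: single-point 20 µM compound, 1% DMSO. Controls: DMSO and RFP-L50D-GFP cell wells. Timing: cells overnight before dosing, compound overnight, 37 °C, 5% CO2. Measure: GFP/RFP fluorescence ratio.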
# SKN-1 inh: suppressors of acrylamide-induced Pgst-4::GFP reporter in worms, primary screen, SKN-1 inhibitor project, whole organism, uHTS, GFP/RFP fluorescence ratio, strain VP596 | C. elegans VP596 Pgst-4::GFP/RFP ratio, 24 h | hit rate 0.49% among 360,000 | AID 624304, 2012 | inhibition, % at 21.8 µM;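 active = interference check ratio from 0.5 to 1.5 plus GFP to RFP signal ratio inhibition reaching or exceeding a fixed threshold, cut at about 30% in these data, passing the limit was not always enough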
# ATG4B inh: ATG4B protease inhibitors, primary screen, biochemical, fluorescence, uHTS; inhibition, % at 8.33 µM; AID 504462, 2011; hit rate 0.51% among 340,000; ATG4B cleavage of LC3-PLA2, NBD-HPC fluorescence, 1 h; in the data active = inhibition above about 40%
# Target sequence (Q9Y4P1 whole entry, looked up): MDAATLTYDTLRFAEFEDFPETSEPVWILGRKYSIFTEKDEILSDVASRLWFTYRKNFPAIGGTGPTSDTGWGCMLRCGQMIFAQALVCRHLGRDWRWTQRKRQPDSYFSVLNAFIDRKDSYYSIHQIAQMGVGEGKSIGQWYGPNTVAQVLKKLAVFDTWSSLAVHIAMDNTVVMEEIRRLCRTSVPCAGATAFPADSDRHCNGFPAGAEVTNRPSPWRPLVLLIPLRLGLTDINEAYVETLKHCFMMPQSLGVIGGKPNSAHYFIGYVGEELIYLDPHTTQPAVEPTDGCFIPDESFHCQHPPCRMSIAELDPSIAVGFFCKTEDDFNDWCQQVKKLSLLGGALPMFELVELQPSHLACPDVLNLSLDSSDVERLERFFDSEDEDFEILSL
# MPTP inh: mitochondrial permeability transition pore inhibitors, primary screen, biochemical, isolated mouse mitochondria, absorbance. hit rate 1.4% among 360,000. Ca2+ swelling absorbance, 30 min. AID 602449, 2012. inhibition, % at 10 µM;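 active = inhibition of 50% or more, scaled per plate between neutral and stimulator controls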;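 also: 0% = DMSO wells given calcium and 100% = 1 mM EGTA wells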
# Rh123 counter: fluorescence retest of MPTP screen hits in isolated mitochondria, single concentration | shares compounds with MPTP inh | membrane potential, Rhodamine 123 fluorescence | inhibition, % at 10 µM | hit rate 78% among 5,000 | AID 624504, 2012; in the data active = inhibition above about 22%;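 also: 0% = DMSO vehicle and 100% = positive control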
# MPTP swell DR: mitochondrial permeability transition pore inhibitors, dose response, biochemical, absorbance, uHTS hits | shares compounds with MPTP inh | isolated mitochondria swelling | IC50, µM | hit rate 58% among 780 | AID 651561, 2012; in the data active = IC50 below about 20 µM
# MPTP counter DR: fluorescent counter-screen in isolated mitochondria, dose response, counter-screen for MPTP inhibitor project, biochemical, fluorescence, uHTS hits; IC50, µM; isolated mitochondria counterscreen, fluorescence read-out; hit rate 49% among 780; shares compounds with MPTP inh; AID 651564, 2012; in the data active = IC50 below about 80 µM
# Starred values were filed as active, the others as inactive; i = inactive; nt = no result shown.
SMILES,MT1-MMP act inh,SKN-1 inh,ATG4B inh,MPTP inh,Rh123 counter,others
Nn1c(SCC(=O)Nc2ccc(OC(F)F)cc2)nnc1-c1ccco1,-1,4,3,0,nt,
Cc1nn(C)c(C)c1NC(=O)COc1ccc(Cl)cc1Br,8,11,2,1,nt,
COc1ccccc1CNC(=S)Nc1ccc(F)cc1,-2,8,3,0,nt,
Brc1ccccc1/C=N/Nc1ccc2ccccc2n1,2,3,-1,6,nt,
Cc1ccc(-c2csc(/C(C#N)=C(\O)CCl)n2)cc1,-7,11,3,91*,64*,
O=C(Cc1ccc(Cl)cc1Cl)Nc1cccc(S(=O)(=O)Nc2ccccc2F)c1,3,-1,-4,65*,58*,
COc1ccc(NC(=O)Cn2nnc(-c3ccccc3NS(=O)(=O)c3ccccc3)n2)cc1,-8,16,-14,77*,75*,
COc1ccc(N2CCN(C(=O)Cc3ccc(OC)c(OC)c3)CC2)cc1,-1,-1,2,-1,nt,
COc1ccc(COC(=O)c2ccc(C)c(S(=O)(=O)N3CCOCC3)c2)cc1F,-2,2,-11,0,nt,
O=c1c2c(C(F)(F)F)cc(C(F)(F)F)nc2[nH]n1-c1ccccc1,12,5,22,90*,68*,
COc1cc2ccccc2cc1C(=O)N(CCN(C)C)c1nc2c(C)cccc2s1,-3,9,25,69*,-8,MPTP swell DR=i;MPTP counter DR=>80
COC(=O)c1sc(NC(=S)NC(=O)c2cccc(Br)c2)nc1C,0,4,7,90*,49*,
O=C(NNC(=O)C1CCN(c2ncccn2)CC1)c1ccncc1,-1,1,2,0,nt,
O=[N+]([O-])c1cc(-n2cnnn2)ccc1N1CCC(Cc2ccccc2)CC1,20,-1,4,75*,57*,
COc1ccccc1NS(=O)(=O)c1cccc(C(=O)NC2CCN(Cc3ccccc3)CC2)c1,-1,-3,-6,80*,87*,
CC(OC(=O)c1cc(Br)ccc1O)C(=O)Nc1ccc(S(=O)(=O)N2CCCC2)cc1 (stereo unspecified),-8,-10,-5,87*,91*,
Cc1cc(SCC(=O)N/N=C/c2ccccc2C(=O)O)c(C)cc1Br,-4,9,-1,1,nt,
COc1cc2ccccc2cc1C(=O)N(CCN(C)C)c1nc2c(OC)ccc(OC)c2s1,-13,0,11,67*,-8,MPTP swell DR=>100;MPTP counter DR=52*
Cc1ccc(-n2cc(C(=O)c3cc(Cl)ccc3O)cc(C#N)c2=O)cc1,-22,-6,-11,93*,84*,
O=C(Cn1c(=O)oc2cc(S(=O)(=O)N3CCCCC3)ccc21)N1CCCCC1,0,11,-4,0,nt,
O=C(CCN1CCN(c2ccccc2F)CC1)c1ccc(Br)cc1,-3,-22,-2,112*,6,MPTP swell DR=i;MPTP counter DR=53*
CCN(CC)C(=O)CSc1nc2ccccc2c(=O)[nH]1,-8,2,2,66*,-1,MPTP swell DR=>100;MPTP counter DR=>80
Cc1noc(C)c1C(=O)Nc1sc(C)c(-c2ccccc2)c1C#N,-6,6,-7,74*,80*,
COc1cc(/C=N/NC(=O)c2nnn(-c3nonc3N)c2C(C)C)ccc1OCc1ccc(F)cc1,-6,-10,17,62*,56*,
COc1ccc(CNC(=O)CN(C(=O)CCC(=O)Nc2ccccn2)c2ccc(C)cc2)cc1,-3,-4,3,-1,nt,
SMILES,MT1-MMP act inh,SKN-1 inh,ATG4B inh,MPTP inh,Rh123 counter,others
O=C(Cn1nnc(-c2ccncc2)n1)N(C1CCCCC1)C1CCCCC1,-4,-27,1,-6,nt,
CCNc1c(NS(=O)(=O)c2ccc([N+](=O)[O-])cc2)c(=O)oc2ccccc12,1,3,3,0,nt,
CC(C)CCc1noc(CN(C)CCC2CCOCC2)n1,2,-2,-2,1,nt,
CC(C)CC(=O)Nc1ncc([N+](=O)[O-])s1,1,-5,0,67*,56*,
CCNC(=O)C1(C)CCN(C(=O)c2cc(F)ccc2C)C1 (stereo unspecified),-8,-15,nt,-1,nt,
COc1ccc(C(C(=O)NC2CCCC2)N(CCCO)C(=O)c2snc(C(N)=O)c2N)cc1 (stereo unspecified),1,4,-5,-1,nt,
COc1ccc(NC(=O)C2Cc3c(-c4cccc(F)c4)ccnc3O2)cc1OC (stereo unspecified),8,4,nt,68*,65*,
Oc1c(N=Nc2ccccn2)ccc2ccccc12,77,46*,1,54*,-52,
Cc1cccc(N=Cc2[nH]c3ccc(Br)c(Cl)c3c2O)c1,-17,15,6,97*,0,MPTP swell DR=7.9*;MPTP counter DR=<2.5*
COc1cc(S(=O)(=O)Nc2ccc3nc(C)sc3c2)ccc1NC(C)=O,-2,15,-3,68*,86*,
Cc1sc2ncnc(N3CCCCC3C)c2c1C (stereo unspecified),1,-26,-15,60*,54*,
O=C1NC(=Nc2ccc(Cl)cc2)SC1Cc1cc(Cl)ccc1Cl (stereo unspecified),2,-3,18,65*,84*,
O=C(Nc1cc(S(=O)(=O)N2CCCCC2)ccc1N1CCOCC1)c1ccc(F)cc1,-6,18,7,-2,nt,
O=C(Nc1ccc(OC(F)(F)F)cc1)C1CCCN(S(=O)(=O)c2cnc[nH]2)C1 (stereo unspecified),5,3,-4,-2,nt,
CCc1ccc(OCC(=O)NC(NC(=S)Nc2ccccc2C)C(Cl)(Cl)Cl)cc1 (stereo unspecified),-8,3,33,81*,87*,
CCn1c(O)c(C=C2N=c3ccccc3=N2)sc1=S,-6,9,2,0,nt,
COC(=O)c1ccc(NC(=O)C2CC3CCC2C3)cc1 (stereo unspecified),-3,8,-4,5,nt,
CC(C)NC(=O)C1Cc2c(-c3ccc(Cl)cc3)ccnc2O1 (stereo unspecified),-2,0,nt,-1,nt,
COc1ccc(NS(=O)(=O)c2ccc(-c3cnc(C4CC4)o3)cc2)cc1OC,-12,-1,-8,92*,93*,
COc1ccc(NC(=O)Nc2nnc(-c3ccncc3)s2)cc1,-9,-8,-5,16,nt,
